What was measured:
Splenocyte = test: Cytotoxicity against Balb/c mouse splenocytes assessed as reduction in cell viability by MTT assay; type: cell-based
Outline: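 BALB/C spleen homogenized in PBS pH 7.4, filtered through nylon voile, washed three times by centrifugation (450g, 5 min), resuspended in PBS at (2−5) × 10^6 cells/mL. Viability measured by standard MTT method; at least triplicate, mean ± SD.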

Ehrlich = test: Cytotoxicity against mouse Ehrlich carcinoma cells assessed as reduction in cell viability by MTT assay; type: cell-based
Outline: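 Ehrlich ascites carcinoma (tetraploid strain) grown in the peritoneal cavity of 18–20 g CD-1 mice. Cells harvested 7−10 days after inoculation, washed twice in PBS pH 7.4 (450g, 5 min), resuspended in serum-free RPMI-1640 at about (1−2) × 10^6 cells/mL. Standard MTT viability read-out; at least triplicate, mean ± SD.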

RAW264.7 [1] = test: Induction of ROS generation in mouse RAW264.7 cells at 10 uM after 24 hrs by 2,7-dichlorodihydrofluorescein diacetate staining based fluorescence assay; type: cell-based; settings: raw264.7, 24 h
Erythrocyte = test: Hemolytic activity against CD-1 mouse erythrocytes after 1 hr by spectroscopic method; type: ADME, cell-based
Outline: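 CD-1 mouse blood erythrocytes washed three times in PBS pH 7.4 (450g, 5 min), resuspended to OD700 1.5, kept on ice. Suspension mixed 9:1 with test solution at various concentrations, 37 °C for 1 h. Cells pelleted; supernatant hemoglobin read at 570 nm. Expressed as % hemolysis versus control; EC50 reported.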

RAW264.7 [2] = test: Cytotoxicity against mouse RAW264.7 cells assessed as reduction in cell viability by MTT assay; type: cell-based
Outline: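 Macrophages (ATCC) grown in DMEM with 10% FBS at 37 °C, humidified 5% CO2. Viability by standard MTT method; at least triplicate, mean ± SD.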

RAW264.7 [3] = test: Immunomodulatory activity in mouse RAW264.7 cells assessed as inhibition of LPS-induced ROS level at 10 uM after 24 hrs by 2,7-dichlorodihydrofluorescein diacetate staining based fluorescence assay relative to control; type: functional; settings: RAW264.7, 24 h
Outline: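 Macrophages allowed to adhere 2 h at 37 °C, 5% CO2, then exposed to compounds at 10 μM for 24 h. In each experiment compounds were co-incubated with E. coli 055:B5 LPS (1.0 μg/mL). H2DCF-DA added (final 10 μM), 10 min at 37 °C. Fluorescence read at 485/518 nm; at least triplicate, mean ± SD, Student's t test (p < 0.05).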

Row | Compound | Activity (Splenocyte) | Activity (Ehrlich) | Activity (RAW264.7 [1]) | Activity (Erythrocyte) | Activity (RAW264.7 [2]) | inhibition at 10 µM (RAW264.7 [3]) [%]
1 | CO[C@@H]1[C@@H](O)[C@H](O[C@@H]2CC3=C4[C@@H](O)[C@@H](O)[C@H]5C[C@H](O)CC[C@]5(C)[C@H]4CC[C@]3(C)[C@H]2[C@H](C)/C=C/[C@@H](C)C(C)C)O[C@H]1[C@H](O)CO | Non-Toxic | Non-Toxic | Non-Toxic | Non-Toxic | Non-Toxic | 
2 | C=C(CC[C@@H](C)[C@H]1[C@H](O[C@@H]2O[C@@H]([C@H](O)COC)[C@H](O)[C@H]2O)CC2=C3[C@@H](O[C@@H]4O[C@@H]([C@H](O)CO)[C@H](OC)[C@H]4O)[C@@H](O)[C@H]4C[C@H](O)CC[C@]4(C)[C@H]3CC[C@@]21C)C(C)C | Non-Toxic | Non-Toxic | Non-Toxic | Non-Toxic | Non-Toxic | 
3 | CO[C@@H]1[C@@H](O)[C@H](O[C@@H]2CC3=C4[C@@H](O)[C@@H](O)[C@H]5C[C@H](O)CC[C@]5(C)[C@H]4CC[C@]3(C)[C@H]2[C@H](C)/C=C/[C@@H](C)C(C)C)O[C@H](CO)[C@H]1O | Non-Toxic | Non-Toxic | Non-Toxic | Non-Toxic | Non-Toxic | 24
4 | COC[C@@H](O)[C@@H]1O[C@@H](O[C@@H]2C3=C4C[C@@H](O[C@@H]5O[C@H](CO)[C@@H](O)[C@H](OC)[C@H]5O)[C@H]([C@H](C)CCCC(C)C)[C@@]4(C)CC[C@@H]3[C@@]3(C)CC[C@@H](O)C[C@@H]3[C@@H]2O)[C@H](O)[C@H]1O | Non-Toxic | Non-Toxic | Non-Toxic | Non-Toxic | Non-Toxic | 
5 | CO[C@@H]1[C@@H](O)[C@H](O[C@@H]2CC3=C4[C@@H](O)[C@@H](O)[C@H]5C[C@H](O)CC[C@]5(C)[C@H]4CC[C@]3(C)[C@H]2[C@H](C)/C=C/C(C)C)O[C@H](CO)[C@H]1O | Non-Toxic | Non-Toxic | Non-Toxic | Non-Toxic | Non-Toxic | 
6 | COC[C@@H](O)[C@@H]1O[C@@H](O[C@@H]2C3=C4C[C@@H](O[C@@H]5O[C@H](CO)[C@@H](O)[C@H](OC)[C@H]5O)[C@H]([C@H](C)/C=C/CC(C)C)[C@@]4(C)CC[C@@H]3[C@@]3(C)CC[C@@H](O)C[C@@H]3[C@@H]2O)[C@H](O)[C@H]1O | Non-Toxic | Non-Toxic | Non-Toxic | Non-Toxic | Non-Toxic | 
7 | COC[C@@H](O)[C@@H]1O[C@@H](O[C@@H]2CC3=C4[C@@H](O)[C@@H](O)[C@H]5C[C@H](O)CC[C@]5(C)[C@H]4CC[C@]3(C)[C@H]2[C@H](C)/C=C/[C@@H](C)C(C)C)[C@H](O)[C@H]1O | Non-Toxic | Non-Toxic | Non-Toxic | Non-Toxic | Non-Toxic | 
8 | COC[C@@H](O)[C@@H]1O[C@@H](O[C@@H]2C3=C4C[C@@H](O[C@@H]5O[C@@H]([C@H](O)COC)[C@H](O)[C@H]5O)[C@H]([C@H](C)/C=C/[C@@H](C)C(C)C)[C@@]4(C)CC[C@@H]3[C@@]3(C)CC[C@@H](O)C[C@@H]3[C@@H]2O)[C@H](O)[C@H]1O | Non-Toxic | Non-Toxic | Non-Toxic | Non-Toxic | Non-Toxic | 

Source: ChEMBL document CHEMBL3994600, “Anthenosides L-U, Steroidal Glycosides with Unusual Structural Features from the Starfish Anthenea aspera” (J Nat Prod, 2016)
